Seven molecules from ChEMBL document CHEMBL1131108, “Phenothiazine inhibitors of trypanothione reductase as potential antitrypanosomal and antileishmanial drugs” (J Med Chem, 1998) can be followed below.

pEC50, pIC50: −log10 of the molar value.

The species named for assay [1] is Mus musculus. Put plainly: Effective dose against Leishmania donovani (Leishmania donovani) amastigotes in mouse peritoneal macrophages; Range is 10-30 uM. The format is functional. To be noted: read-out: ED50 (the source's name). The method in brief:
(§1)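 Mouse peritoneal macrophages kept on chamber slides in RPMI 1640 with 10% heat-inactivated foetal calf serum, 37 °C, 5% CO2, and infected with L. donovani MHOM/ET/69/L82 amastigotes taken from infected hamster spleens. After 24 h, compounds were added in a 3-fold dilution series in quadruplicate for 5 days. Slides were methanol-fixed and Giemsa-stained, then scored for the proportion of infected macrophages.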

The species named for assay [2] is Mus musculus. Put plainly: Effective dose against Trypanosoma cruzi (Trypanosoma cruzi) trypomastigotes in mouse peritoneal macrophages. The format is functional. To be noted: read-out: ED50 (the source's name).
For assay [3], the target named is T1, Trypanothione reductase (Trypanosoma cruzi, UniProt P28593). Put plainly: Inhibitory activity against recombinant Trypanosoma cruzi (Trypanosoma cruzi) Trypanothione reductase. The conditions noted are these: read-out: I50. In a few lines:
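Recombinant T. cruzi TR, overexpressed in E. coli JM109 and homogeneous by SDS-PAGE, was used at about 0.3 µg/mL. Assay at 25 °C in 0.02 M HEPES pH 7.25 with 0.15 M KCl, 1 mM EDTA, 0.12 mM trypanothione disulfide and 0.1 mM NADPH, read at 340 nm. I50 came from nonlinear least-squares fitting of velocity versus inhibitor concentration using the linear competitive inhibition equation.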

The subject of assay [4] is Trypanosoma brucei. In words: Effective dose against Trypanosoma brucei) bloodstream form trypomastigotes in HMI-9 medium. To be noted: read-out: ED50 (the source's name).
The species entered for assay [5] is Mus musculus. Put plainly: Effective dose against Leishmania donovani (Leishmania donovani) amastigotes in mouse peritoneal macrophages. The format is functional. The conditions noted are these: read-out: ED50 (the source's name). The method in brief: as §1
For assay [6], the species on record is Mus musculus. Put plainly: Effective dose against […]; Toxic to the macrophages. The format is functional.
For assay [7], the species on record is Mus musculus. Put plainly: Effective dose against Trypanosoma uM. The format is functional.
The species entered for assay [8] is Mus musculus. Put plainly: Effective dose against Trypanosoma […]) trypomastigotes in mouse peritoneal macrophages. The format is functional. To be noted: read-out: ED50 (the source's name).
In assay [9] the target is T1, Trypanothione reductase. In words: Inhibitory activity against recombinant Trypanosoma cruzi (Trypanosoma cruzi) Trypanothione reductase; No inhibition at 1000 uM.
For assay [10], the target named is T2, Glutathione reductase, mitochondrial (Homo sapiens, UniProt P00390).
T2 sequence (P00390 whole entry): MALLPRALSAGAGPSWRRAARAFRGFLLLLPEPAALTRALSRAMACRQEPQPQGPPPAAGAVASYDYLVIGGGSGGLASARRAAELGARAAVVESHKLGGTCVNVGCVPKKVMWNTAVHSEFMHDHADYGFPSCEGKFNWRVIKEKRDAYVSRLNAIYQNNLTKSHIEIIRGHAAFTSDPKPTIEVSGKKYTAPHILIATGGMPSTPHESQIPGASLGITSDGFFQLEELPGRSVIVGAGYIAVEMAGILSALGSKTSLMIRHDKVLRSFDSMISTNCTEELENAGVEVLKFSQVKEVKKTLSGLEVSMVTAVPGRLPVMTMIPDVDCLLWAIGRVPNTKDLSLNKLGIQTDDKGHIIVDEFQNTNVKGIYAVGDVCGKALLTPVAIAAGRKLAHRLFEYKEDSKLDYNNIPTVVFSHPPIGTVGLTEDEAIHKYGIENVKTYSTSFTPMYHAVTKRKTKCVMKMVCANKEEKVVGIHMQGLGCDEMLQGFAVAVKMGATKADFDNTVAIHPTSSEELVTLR
In words: Inhibitory activity against human erythrocyte glutathione reductase; '*' indicates No inhibition. The method in brief: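 Enzyme was isolated from human erythrocytes and assayed spectrophotometrically at 340 nm under literature conditions. Compounds were tested up to 1 mM, or 0.1 mM where solubility was limited.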

Assay [11] deals with Trypanosoma brucei. Put plainly: Effective dose against Trypanosoma brucei) bloodstream form trypomastigotes; <3, >1. The conditions noted are these: read-out: ED50 (the source's name).

T1 sequence (P28593 whole entry): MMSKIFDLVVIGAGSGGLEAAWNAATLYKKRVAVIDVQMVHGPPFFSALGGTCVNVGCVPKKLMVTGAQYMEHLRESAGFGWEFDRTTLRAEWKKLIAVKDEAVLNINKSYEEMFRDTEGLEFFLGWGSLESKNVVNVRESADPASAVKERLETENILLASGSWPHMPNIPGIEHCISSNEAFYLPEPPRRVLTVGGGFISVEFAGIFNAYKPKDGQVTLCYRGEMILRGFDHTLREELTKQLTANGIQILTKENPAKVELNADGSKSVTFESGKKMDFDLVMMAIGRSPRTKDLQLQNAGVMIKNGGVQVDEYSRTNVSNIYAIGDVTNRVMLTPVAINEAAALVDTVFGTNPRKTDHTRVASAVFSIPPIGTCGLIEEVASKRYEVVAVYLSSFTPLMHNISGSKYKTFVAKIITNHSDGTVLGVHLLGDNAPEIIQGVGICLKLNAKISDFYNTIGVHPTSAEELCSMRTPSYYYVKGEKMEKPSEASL

With `CCCC(=O)c1ccc2c(c1)N(CCCN(C)C)c1ccccc1S2`, the pEC50 is 5.00 in the assay listed under Mus musculus [1], < 4.52 in the assay listed under Mus musculus [2] and 5.49 with Trypanosoma brucei [4]. The pIC50 at Trypanothione reductase [3] was 3.52.

For `O=C(CCC(=O)N1c2ccccc2Sc2ccc(Cl)cc21)NNc1ccccc1`, the pEC50 in the assay filed under Mus musculus [5] is 4.47; in the assay with Trypanosoma brucei [4], 4.82. Further, the pIC50 on Trypanothione reductase [3] was 3.82. Moreover, the ED50 entry in the assay filed under Mus musculus [6] is “Toxic”.

Take `CC(=O)c1ccc2c(c1)N(CCCN(C)C)c1cc(C(C)=O)ccc1S2`: the ED50 in the assay filed under Mus musculus [7] is 10 µM. Also, the pEC50 in the assay filed under Mus musculus [5] and in the assay filed under Mus musculus [2] was < 4.52 each time. The pIC50 on Trypanothione reductase [3] is 3.33.

With `C/C(=N/OCc1ccccc1)c1ccc2c(c1)N(CCCN(C)C)c1ccccc1S2`, the pEC50 in the assay filed under Mus musculus [8] was 5.81; in the assay listed under Mus musculus [5] it was 4.78; in the assay filed under Mus musculus [2], < 4.52. Moreover, the pIC50 on Trypanothione reductase [3] is 3.69.

As to `c1ccc2c(c1)Nc1ccccc1S2` [PHENOTHIAZINE], at Trypanothione reductase [9], the I50 entry is “No inhibition”.

For the molecule `C/C(=N\OCc1ccccc1)c1ccc2c(c1)N(CCCN(C)C)c1cc(Cl)ccc1S2`, the pEC50 was 5.46 in the assay listed under Mus musculus [8], 5.17 in the assay filed under Mus musculus [5] and < 4.52 in the assay filed under Mus musculus [2]. Moreover, on Trypanothione reductase [3], the pIC50 is 3.70.

Turning to `NCCCN1c2ccccc2Sc2ccc(Cl)cc21` [NOR2-CHLORPROMAZINE], in assay [10], the I50 entry is “Not Active”. For the same molecule, the pEC50 in the assay filed under Mus musculus [5] is 5.00; in the assay listed under Mus musculus [2] it was 5.23; in the assay on Trypanosoma brucei [11], > 5.52. In addition, at Trypanothione reductase [3], the pIC50 was 3.86.
